Measurements: ChEMBL document CHEMBL5058577, “EUbOPEN Chemogenomics Library 2 (Multiplex)” (2022)

System: U2OS
Experiment: Multiplex assay against U2OS
Format: toxicity, cell-based
Details: human
In short: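 Live cells carried four stains from seeding: Hoechst33342, BioTracker Green Microtubule Cytoskeleton Dye, MitoTracker Red and Annexin V Alexa Fluor 680. They were imaged on a CQ1 microscope at 37°C and 5% CO2 after compound addition. Using CellPathfinder machine-learning gating, cells were split into Hoechst high-intensity objects or normal cells, normal cells into healthy, pyknosed or fragmented nuclei, and pyknosed cells into mitotic or apoptotic; tubulin, mitochondrial-mass and membrane-permeability phenotypes are per cents of healthy-nucleus cells.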

[1] = 12 h, 1 µM, compound concentration 1 uM, replicate 1
[2] = 12 h, 1 µM, compound concentration 1 uM, replicate 2
[3] = 12 h, 10 µM, compound concentration 10 uM, replicate 1
[4] = 12 h, 10 µM, compound concentration 10 uM, replicate 2
[5] = 24 h, 1 µM, compound concentration 1 uM, replicate 1
[6] = 24 h, 1 µM, compound concentration 1 uM, replicate 2
[7] = 24 h, 10 µM, compound concentration 10 uM, replicate 1
[8] = 24 h, 10 µM, compound concentration 10 uM, replicate 2
[9] = 48 h, 1 µM, compound concentration 1 uM, replicate 1
[10] = 48 h, 1 µM, compound concentration 1 uM, replicate 2
[11] = 48 h, 10 µM, compound concentration 10 uM, replicate 1
[12] = 48 h, 10 µM, compound concentration 10 uM, replicate 2

Structure (SMILES): CCCC(CCC)C(=O)O [VALPROIC ACID]
- Population Apoptotic (%) [1]: 72%
- Population Fragmented Nuclei (%) [1]: 28%
- Population Healthy Nuclei (%) [1]: 63%
- Population Hoechst High Intensity Objects (%) [1]: 6%
- Population Membrane Permeable-Phenotype (%) [1]: 9%
- Population Mitochondria Different-Phenotype (%) [1]: 7%
- Population Mitotic Cells (%) [1]: 27%
- Population Normal (%) [1]: 93%
- Population Pyknosed Nuclei (%) [1]: 8%
- Population Tubulin-Different-Phenotype (%) [1]: 8%
- Population Apoptotic (%) [2]: 66%
- Population Fragmented Nuclei (%) [2]: 14%
- Population Healthy Nuclei (%) [2]: 77%
- Population Hoechst High Intensity Objects (%) [2]: 2%
- Population Membrane Permeable-Phenotype (%) [2]: 8%
- Population Mitochondria Different-Phenotype (%) [2]: 3%
- Population Mitotic Cells (%) [2]: 33%
- Population Normal (%) [2]: 97%
- Population Tubulin-Different-Phenotype (%) [2]: 6%
- Population Apoptotic (%) [3]: 77%
- Population Fragmented Nuclei (%) [3]: 30%
- Population Healthy Nuclei (%) [3]: 66%
- Population Hoechst High Intensity Objects (%) [3]: 4%
- Population Membrane Permeable-Phenotype (%) [3]: 6%
- Population Mitochondria Different-Phenotype (%) [3]: 3%
- Population Mitotic Cells (%) [3]: 22%
- Population Normal (%) [3]: 95%
- Population Pyknosed Nuclei (%) [3]: 3%
- Population Tubulin-Different-Phenotype (%) [3]: 4%
- Population Apoptotic (%) [4]: 85%
- Population Fragmented Nuclei (%) [4]: 21%
- Population Healthy Nuclei (%) [4]: 70%
- Population Hoechst High Intensity Objects (%) [4]: 0%
- Population Membrane Permeable-Phenotype (%) [4]: 4%
- Population Mitochondria Different-Phenotype (%) [4]: 4%
- Population Mitotic Cells (%) [4]: 14%
- Population Normal (%) [4]: 100%
- Population Pyknosed Nuclei (%) [4]: 7%
- Population Apoptotic (%) [5]: 84%
- Population Fragmented Nuclei (%) [5]: 24%
- Population Healthy Nuclei (%) [5]: 66%
- Population Hoechst High Intensity Objects (%) [5]: 6%
- Population Membrane Permeable-Phenotype (%) [5]: 9%
- Population Mitochondria Different-Phenotype (%) [5]: 6%
- Population Mitotic Cells (%) [5]: 16%
- Population Normal (%) [5]: 93%
- Population Pyknosed Nuclei (%) [5]: 8%
- Population Tubulin-Different-Phenotype (%) [5]: 9%
- Population Apoptotic (%) [6]: 100%
- Population Fragmented Nuclei (%) [6]: 17%
- Population Healthy Nuclei (%) [6]: 74%
- Population Hoechst High Intensity Objects (%) [6]: 3%
- Population Mitochondria Different-Phenotype (%) [6]: 2%
- Population Mitotic Cells (%) [6]: 0%
- Population Normal (%) [6]: 96%
- Population Tubulin-Different-Phenotype (%) [6]: 7%
- Population Apoptotic (%) [7]: 83%
- Population Fragmented Nuclei (%) [7]: 25%
- Population Healthy Nuclei (%) [7]: 71%
- Population Hoechst High Intensity Objects (%) [7]: 2%
- Population Membrane Permeable-Phenotype (%) [7]: 4%
- Population Mitochondria Different-Phenotype (%) [7]: 3%
- Population Mitotic Cells (%) [7]: 16%
- Population Normal (%) [7]: 97%
- Population Pyknosed Nuclei (%) [7]: 3%
- Population Tubulin-Different-Phenotype (%) [7]: 3%
- Population Apoptotic (%) [8]: 100%
- Population Fragmented Nuclei (%) [8]: 17%
- Population Healthy Nuclei (%) [8]: 78%
- Population Hoechst High Intensity Objects (%) [8]: 0%
- Population Membrane Permeable-Phenotype (%) [8]: 8%
- Population Mitochondria Different-Phenotype (%) [8]: 4%
- Population Mitotic Cells (%) [8]: 0%
- Population Normal (%) [8]: 100%
- Population Pyknosed Nuclei (%) [8]: 4%
- Population Tubulin-Different-Phenotype (%) [8]: 5%
- Population Apoptotic (%) [9]: 76%
- Population Fragmented Nuclei (%) [9]: 20%
- Population Healthy Nuclei (%) [9]: 69%
- Population Hoechst High Intensity Objects (%) [9]: 3%
- Population Membrane Permeable-Phenotype (%) [9]: 7%
- Population Mitochondria Different-Phenotype (%) [9]: 5%
- Population Mitotic Cells (%) [9]: 23%
- Population Normal (%) [9]: 96%
- Population Pyknosed Nuclei (%) [9]: 9%
- Population Tubulin-Different-Phenotype (%) [9]: 5%
- Population Apoptotic (%) [10]: 91%
- Population Fragmented Nuclei (%) [10]: 16%
- Population Healthy Nuclei (%) [10]: 72%
- Population Membrane Permeable-Phenotype (%) [10]: 8%
- Population Mitotic Cells (%) [10]: 8%
- Population Pyknosed Nuclei (%) [10]: 11%
- Population Tubulin-Different-Phenotype (%) [10]: 6%
- Population Apoptotic (%) [11]: 91%
- Population Fragmented Nuclei (%) [11]: 20%
- Population Healthy Nuclei (%) [11]: 71%
- Population Hoechst High Intensity Objects (%) [11]: 2%
- Population Membrane Permeable-Phenotype (%) [11]: 3%
- Population Mitochondria Different-Phenotype (%) [11]: 2%
- Population Mitotic Cells (%) [11]: 8%
- Population Normal (%) [11]: 97%
- Population Pyknosed Nuclei (%) [11]: 7%
- Population Tubulin-Different-Phenotype (%) [11]: 1%
- Population Apoptotic (%) [12]: 93%
- Population Hoechst High Intensity Objects (%) [12]: 1%
- Population Membrane Permeable-Phenotype (%) [12]: 9%
- Population Mitotic Cells (%) [12]: 6%
- Population Normal (%) [12]: 98%
- Population Tubulin-Different-Phenotype (%) [12]: 4%

Structure (SMILES): CC(C)(C)c1ccc(S(=O)(=O)Nc2ccc(Cl)cc2C(=O)c2cc[n+]([O-])cc2)cc1 [VERCIRNON]
- Population Apoptotic (%) [1]: 77%
- Population Fragmented Nuclei (%) [1]: 28%
- Population Healthy Nuclei (%) [1]: 61%
- Population Hoechst High Intensity Objects (%) [1]: 1%
- Population Membrane Permeable-Phenotype (%) [1]: 8%
- Population Mitochondria Different-Phenotype (%) [1]: 5%
- Population Mitotic Cells (%) [1]: 22%
- Population Normal (%) [1]: 98%
- Population Pyknosed Nuclei (%) [1]: 10%
- Population Tubulin-Different-Phenotype (%) [1]: 4%
- Total Cell Count [1]: 307
- Population Apoptotic (%) [2]: 100%
- Population Fragmented Nuclei (%) [2]: 15%
- Population Healthy Nuclei (%) [2]: 79%
- Population Hoechst High Intensity Objects (%) [2]: 0%
- Population Mitochondria Different-Phenotype (%) [2]: 4%
- Population Mitotic Cells (%) [2]: 0%
- Population Normal (%) [2]: 99%
- Population Pyknosed Nuclei (%) [2]: 5%
- Population Tubulin-Different-Phenotype (%) [2]: 3%
- Total Cell Count [2]: 156
- Population Apoptotic (%) [3]: 77%
- Population Fragmented Nuclei (%) [3]: 24%
- Population Healthy Nuclei (%) [3]: 68%
- Population Hoechst High Intensity Objects (%) [3]: 1%
- Population Membrane Permeable-Phenotype (%) [3]: 3%
- Population Mitochondria Different-Phenotype (%) [3]: 2%
- Population Mitotic Cells (%) [3]: 22%
- Population Normal (%) [3]: 98%
- Population Pyknosed Nuclei (%) [3]: 6%
- Population Tubulin-Different-Phenotype (%) [3]: 1%
- Total Cell Count [3]: 266
- Population Apoptotic (%) [4]: 50%
- Population Fragmented Nuclei (%) [4]: 21%
- Population Healthy Nuclei (%) [4]: 77%
- Population Hoechst High Intensity Objects (%) [4]: 0%
- Population Membrane Permeable-Phenotype (%) [4]: 15%
- Population Mitotic Cells (%) [4]: 50%
- Population Normal (%) [4]: 99%
- Population Pyknosed Nuclei (%) [4]: 1%
- Population Tubulin-Different-Phenotype (%) [4]: 15%
- Total Cell Count [4]: 123
- Population Apoptotic (%) [5]: 89%
- Population Fragmented Nuclei (%) [5]: 25%
- Population Healthy Nuclei (%) [5]: 67%
- Population Hoechst High Intensity Objects (%) [5]: 1%
- Population Membrane Permeable-Phenotype (%) [5]: 8%
- Population Mitochondria Different-Phenotype (%) [5]: 5%
- Population Mitotic Cells (%) [5]: 10%
- Population Normal (%) [5]: 98%
- Population Pyknosed Nuclei (%) [5]: 7%
- Population Tubulin-Different-Phenotype (%) [5]: 4%
- Total Cell Count [5]: 357
- Population Apoptotic (%) [6]: 92%
- Population Fragmented Nuclei (%) [6]: 18%
- Population Healthy Nuclei (%) [6]: 74%
- Population Hoechst High Intensity Objects (%) [6]: 0%
- Population Membrane Permeable-Phenotype (%) [6]: 2%
- Population Mitochondria Different-Phenotype (%) [6]: 4%
- Population Mitotic Cells (%) [6]: 7%
- Population Normal (%) [6]: 99%
- Population Tubulin-Different-Phenotype (%) [6]: 2%
- Total Cell Count [6]: 183
- Population Apoptotic (%) [7]: 76%
- Population Fragmented Nuclei (%) [7]: 21%
- Population Healthy Nuclei (%) [7]: 72%
- Population Hoechst High Intensity Objects (%) [7]: 2%
- Population Membrane Permeable-Phenotype (%) [7]: 1%
- Population Mitochondria Different-Phenotype (%) [7]: 1%
- Population Mitotic Cells (%) [7]: 23%
- Population Normal (%) [7]: 97%
- Population Pyknosed Nuclei (%) [7]: 5%
- Population Tubulin-Different-Phenotype (%) [7]: 1%
- Total Cell Count [7]: 297
- Population Apoptotic (%) [8]: 71%
- Population Fragmented Nuclei (%) [8]: 22%
- Population Hoechst High Intensity Objects (%) [8]: 1%
- Population Membrane Permeable-Phenotype (%) [8]: 13%
- Population Mitotic Cells (%) [8]: 28%
- Population Normal (%) [8]: 98%
- Population Pyknosed Nuclei (%) [8]: 4%
- Population Tubulin-Different-Phenotype (%) [8]: 15%
- Total Cell Count [8]: 160
- Population Apoptotic (%) [9]: 82%
- Population Fragmented Nuclei (%) [9]: 19%
- Population Healthy Nuclei (%) [9]: 73%
- Population Hoechst High Intensity Objects (%) [9]: 3%
- Population Membrane Permeable-Phenotype (%) [9]: 5%
- Population Mitochondria Different-Phenotype (%) [9]: 3%
- Population Mitotic Cells (%) [9]: 17%
- Population Normal (%) [9]: 96%
- Population Pyknosed Nuclei (%) [9]: 6%
- Population Tubulin-Different-Phenotype (%) [9]: 4%
- Total Cell Count [9]: 515
- Population Apoptotic (%) [10]: 84%
- Population Fragmented Nuclei (%) [10]: 15%
- Population Healthy Nuclei (%) [10]: 75%
- Population Hoechst High Intensity Objects (%) [10]: 4%
- Population Membrane Permeable-Phenotype (%) [10]: 7%
- Population Mitochondria Different-Phenotype (%) [10]: 2%
- Population Mitotic Cells (%) [10]: 15%
- Population Normal (%) [10]: 95%
- Population Pyknosed Nuclei (%) [10]: 9%
- Population Tubulin-Different-Phenotype (%) [10]: 2%
- Total Cell Count [10]: 296
- Population Apoptotic (%) [11]: 79%
- Population Fragmented Nuclei (%) [11]: 18%
- Population Healthy Nuclei (%) [11]: 75%
- Population Hoechst High Intensity Objects (%) [11]: 1%
- Population Membrane Permeable-Phenotype (%) [11]: 2%
- Population Mitochondria Different-Phenotype (%) [11]: 1%
- Population Mitotic Cells (%) [11]: 20%
- Population Normal (%) [11]: 98%
- Population Pyknosed Nuclei (%) [11]: 5%
- Population Tubulin-Different-Phenotype (%) [11]: 1%
- Total Cell Count [11]: 414
- Population Apoptotic (%) [12]: 77%
- Population Fragmented Nuclei (%) [12]: 26%
- Population Healthy Nuclei (%) [12]: 65%
- Population Hoechst High Intensity Objects (%) [12]: 2%
- Population Membrane Permeable-Phenotype (%) [12]: 8%
- Population Mitochondria Different-Phenotype (%) [12]: 5%
- Population Mitotic Cells (%) [12]: 22%
- Population Normal (%) [12]: 97%
- Population Pyknosed Nuclei (%) [12]: 8%
- Population Tubulin-Different-Phenotype (%) [12]: 11%
- Total Cell Count [12]: 215
